From article PMC8059355 (ACS infectious diseases, 2020)
“Also recorded” adds a separate entry of the source. Where two headings read alike, the source gives them in different places.

Columns and labels:
[1] = system: L. amazonensis promastigotes and amastigotes; test: microscopy of cell division in L. amazonensis promastigotes and amastigotes; assay type: cell-based, Leishmania amazonensis; conditions: 48 h at the EC50 72h concentration; for increase in parasites in mid-cell division, promastigotes: compared to DMSO control
[2] = system: L. amazonensis promastigotes; test: microscopy of promastigote morphology; assay type: cell-based, Leishmania amazonensis; conditions: compared to DMSO control; for increase in pear-shaped promastigotes: 48 h at the EC50 72h; for increase in flagella length: promastigotes, 24 h at the EC50 72h
[3] = system: purified L. tarentolae tubulin; test: turbidity tubulin polymerization assay, purified L. tarentolae tubulin; assay type: biochemical, Leishmania tarentolae; conditions: read-out: L. tarentolae tubulin polymerization EC50 (estimated); 3 mg/mL tubulin, A340, 30 °C
L. amazonensis = test: paclitaxel EC50 72h for La; assay type: cell-based; conditions: Leishmania amazonensis, read-out: EC50 72h for La
[4] = system: L. amazonensis axenic amastigotes; assay type: cell-based, Leishmania amazonensis; conditions: 24 h at the EC50 72h, densitometry of Western blots
[5] = system: L. amazonensis promastigotes; test: alamarBlue assay, L. amazonensis promastigotes; assay type: cell-based, Leishmania amazonensis; conditions: read-out: Promastigote EC50 ± SE, 72 h
[6] = system: purified L. tarentolae tubulin; test: chemical cross-linking with SW22 probe and competition, fluorescent tubulin band; assay type: binding, Leishmania tarentolae; conditions: for competition with SW22 probe for tubulin, fluorescent band: fully purified tubulin, competitor at 100-fold excess
[7] = system: L. amazonensis axenic amastigotes; assay type: cell-based, Leishmania amazonensis; conditions: for EC50: Leishmania amazonensis, 72 h, read-out: EC50 ± SE
[8] = system: L. amazonensis intracellular amastigotes; assay type: cell-based, Leishmania amazonensis; conditions: read-out: intracellular amastigotes, EC50 ± SE
Cryptosporidium parvum = conditions: read-out: Cryptosporidium parvum EC50; cited from earlier work
[9] = system: L. tarentolae axenic amastigotes; test: alamarBlue assay, L. tarentolae axenic amastigotes; assay type: cell-based, Leishmania tarentolae; conditions: read-out: L. tarentolae axenic amastigotes EC50 ± SE
How it was run: (§1)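 Axenic amastigotes were exposed to a compound dilution series and growth was measured with 10% alamarBlue, fluorescence at 530 nm excitation and 570 nm emission. Each plate held three technical replicates, with at least three biological repeats. Percent growth relative to untreated control was plotted against log10 concentration. EC50 per repeat was fitted by sigmoidal variable-slope nonlinear regression and reported as mean ± SE.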

[10] = system: blood-stage Trypanosoma brucei; test: CellTiter-Glo luminescent assay, T. brucei; assay type: cell-based; conditions: read-out: T. brucei EC50 ± SE
[11] = system: L. donovani axenic amastigotes; test: alamarBlue assay, L. donovani axenic amastigotes; assay type: cell-based, Leishmania donovani; conditions: read-out: L. donovani axenic amastigotes, EC50 ± SE, 72 h
How it was run: as §1

[12] = system: blood-stage P. falciparum; test: Malaria SYBR green I fluorescence; assay type: cell-based, Plasmodium falciparum; conditions: read-out: P. falciparum EC50 ± SE, 3D7, MSF assay
Neospora caninum = conditions: read-out: Neospora caninum EC50; cited from earlier work
[13] = system: Entamoeba histolytica trophozoite; conditions: cited from earlier work
[14] = L. amazonensis intracellular amastigotes in RAW 264.7 cells, 72 h, luciferase

CC(=O)O[C@H]1C(=O)[C@@]2(C)[C@H]([C@H](OC(=O)c3ccccc3)[C@]3(O)C[C@H](OC(=O)[C@H](O)[C@@H](NC(=O)c4ccccc4)c4ccccc4)C(C)=C1C3(C)C)[C@]1(OC(C)=O)CO[C@@H]1C[C@@H]2O [paclitaxel]
increase in parasites in mid-cell division, promastigotes [1]: ~ 2 fold | increase in pear-shaped promastigotes [2]: 2 fold | increase in flagella length [2]: ~ 1.5 fold | EC50 [3]: 1.3 ± 0.1 µM | EC50 (L. amazonensis): 0.76 ± 0.0083 µM | proportion of cellular polymeric tubulin [4]: significantly increased

CSc1ccccc1C(=O)Oc1cc(C)nc(-n2nc(C)cc2N)n1 [SW10]
CC50 (RAW 264.7 cells): > 10 µM | EC50 [5]: > 50 µM | dimming of the fluorescent tubulin band in presence of competitor ([6]; L. tarentolae tubulin still including some additional proteins, SW22 probe): No apparent dimming | competition with SW22 probe for tubulin, fluorescent band [6]: no apparent competition | antileishmanial activity (in words) ([7]; L. amazonensis): essentially inactive; also recorded: nearly inactive

N#Cc1nc(-c2ccccc2)oc1S(=O)(=O)c1ccc(Cl)cc1 [MMV676412]
EC50 [8, 14]: > 2 µM

C[C@@H]1[C@H](O)[C@@H](C)/C=C/C=C/C=C/C=C/C=C/C=C/C=C/[C@H](O[C@@H]2O[C@H](C)[C@@H](O)[C@H](N)[C@@H]2O)C[C@@H]2O[C@](O)(C[C@@H](O)C[C@@H](O)[C@H](O)CC[C@@H](O)C[C@@H](O)CC(=O)O[C@H]1C)C[C@H](O)[C@H]2C(=O)O [amphotericin B, reference compound]
EC50 ([8]; Leishmania amazonensis, RAW264.7, 72 h): 0.065 ± 0.026 µM | EC50 [7]: 0.053 ± 0.0044 µM

CCc1c(C)nc(-n2nc(C)cc2NC(=O)c2ccccc2SC)[nH]c1=O [MMV676477]
increase in parasites in mid-cell division, promastigotes [1]: ~ 2 fold | increase in pear-shaped promastigotes [2]: 2 fold | increase in flagella length [2]: ~ 1.5 fold | EC50 (Cryptosporidium parvum): 0.22 µM | EC50 [9]: 0.011 ± 0.0013 µM | EC50 [3]: 0.5 ± 0.1 µM | EC50 [8, 14]: 0.5 ± 0.02 µM | CC50 (RAW 264.7 cells): 2.2 ± 0.41 µM | EC50 [10]: 0.19 ± 0.0087 µM | EC50 [11]: 1.3 ± 0.21 µM | EC50 [12]: 0.42 ± 0.019 µM | EC50 [5]: 2.4 ± 0.035 µM | EC50 (Neospora caninum): 0.013 µM | competition with SW22 probe for tubulin, fluorescent band [6]: significantly dimmer | Entamoeba histolytica trophozoite proliferation at 10 μM [13]: 56% | proportion of cellular polymeric tubulin [4]: significantly increased

C#CCOc1ccc(C(=O)c2ccc(C(=O)Nc3cc(C)nn3-c3nc(C)c(CC)c(=O)[nH]3)cc2)cc1 [SW22, N-(1-(5-ethyl-4-methyl-6-oxo-1,6-dihydropyrimidin-2-yl)-3-methyl-1H-pyra-zol-5-yl)-4-(4-(prop-2-yn-1-yloxy)benzoyl) benzamide]
CC50 (RAW 264.7 cells): 1.3 ± 0.042 µM | EC50 [5]: 6.7 ± 0.053 µM

CCCCCCCCCCCCCCCCOP(=O)([O-])OCC[N+](C)(C)C [miltefosine]
effect on L. amazonensis cell division [1]: did not affect L. amazonensis cell division | increase in pear-shaped promastigotes [2]: did not affect | increase in flagella length [2]: did not affect | EC50 [7]: 1.2 ± 0.28 µM

C[C@]1(COc2ccc(N3CCC(Oc4ccc(OC(F)(F)F)cc4)CC3)cc2)Cn2cc([N+](=O)[O-])nc2O1 [delamanid]
EC50 [7]: 0.031 ± 0.0035 µM

CC(C)(C)[C@H]1CC[C@H](CC2=C(O)C(=O)c3ccccc3C2=O)CC1 [buparvaquone]
EC50 [7]: 0.012 ± 0.0011 µM

CC(=O)Oc1ccccc1C(=O)Nc1ncc([N+](=O)[O-])s1 [nitazoxanide]
EC50 [7]: 0.59 ± 0.1 µM

CCc1c(C)nc(-n2nc(C)cc2NC(=O)c2ccc(F)c(Cl)c2)[nH]c1=O [SW41]
EC50 [8, 14]: 0.22 ± 0.013 µM | CC50 (RAW 264.7 cells): 2.4 ± 0.1 µM | EC50 [11]: 0.31 ± 0.038 µM | EC50 [5]: 0.78 ± 0.029 µM
